Active and inactive are the calls of the source. The calls are words filed in the database; no cut-off is given here.
How the values were obtained:
Assay type in all cases: functional, cell-based
[1] = biological target: P2Y purinoceptor 6 (Homo sapiens) (UniProt Q15077); assay: Agonist activity at human P2Y6 receptor expressed in human 1321N1 cells assessed as stimulation of PLC-induced [3H]inositol phosphate production at 100 uM after 30 mins by scintillation counting
Method in brief: (§1)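 Retrovirally generated stable 1321N1 lines labelled 16 h with 1.0 μCi [3H]myo-inositol in inositol-free DMEM. Analogues at 100 μM, 30 min at 37°C in Hepes pH 7.3/HBSS with LiCl. Total [3H]inositol phosphates taken by formic acid extraction and Dowex anion exchange, then scintillation counting. P2Y2 and P2Y4 responses expressed as % of 100 nM UTP; P2Y6 as % of 1 μM UDP. Mean ± S.E.M., ≥3 experiments.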

[2] = biological target: T1, P2Y purinoceptor 2 (Homo sapiens, UniProt P41231); assay: Agonist activity at human P2Y2 receptor expressed in human 1321N1 cells assessed as stimulation of PLC-induced [3H]inositol phosphate production at 100 uM after 30 mins by scintillation counting relative to UTP; method in brief: as §1
[3] = biological target: P2Y purinoceptor 4 (Homo sapiens) (UniProt P51582); assay: Agonist activity at human P2Y4 receptor expressed in human 1321N1 cells assessed as stimulation of PLC-induced [3H]inositol phosphate production at 100 uM after 30 mins by scintillation counting; method in brief: as §1
[4] = biological target: T1, P2Y purinoceptor 2; assay: Agonist activity at human P2Y2 receptor expressed in human 1321N1 cells assessed as stimulation of PLC-induced [3H]inositol phosphate production after 30 mins by scintillation counting
Method in brief: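 Stable 1321N1 astrocytoma lines made by retroviral expression of the receptor. Cells plated 20,000/well two days ahead and labelled 16 h in serum-free, inositol-free DMEM with 1.0 μCi [3H]myo-inositol. Agonist added in HBSS with 100 mM Hepes pH 7.3 (five-fold stock) and 50 mM LiCl, 30 min at 37°C. Stopped with cold 50 mM formic acid, neutralized, Dowex columns. EC50 by non-linear regression, triplicates, ≥3 experiments.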

P2Y purinoceptor 6 (Homo sapiens), sequence (Q15077 whole entry): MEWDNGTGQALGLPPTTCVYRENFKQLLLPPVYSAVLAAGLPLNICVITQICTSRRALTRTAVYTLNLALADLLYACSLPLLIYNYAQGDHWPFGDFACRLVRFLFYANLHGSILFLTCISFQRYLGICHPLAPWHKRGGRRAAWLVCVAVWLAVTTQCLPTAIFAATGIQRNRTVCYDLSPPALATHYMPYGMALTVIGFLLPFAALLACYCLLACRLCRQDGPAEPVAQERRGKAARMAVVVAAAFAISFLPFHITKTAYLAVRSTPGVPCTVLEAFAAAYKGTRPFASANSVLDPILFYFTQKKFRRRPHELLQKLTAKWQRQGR
P2Y purinoceptor 4 (Homo sapiens), sequence (P51582 whole entry): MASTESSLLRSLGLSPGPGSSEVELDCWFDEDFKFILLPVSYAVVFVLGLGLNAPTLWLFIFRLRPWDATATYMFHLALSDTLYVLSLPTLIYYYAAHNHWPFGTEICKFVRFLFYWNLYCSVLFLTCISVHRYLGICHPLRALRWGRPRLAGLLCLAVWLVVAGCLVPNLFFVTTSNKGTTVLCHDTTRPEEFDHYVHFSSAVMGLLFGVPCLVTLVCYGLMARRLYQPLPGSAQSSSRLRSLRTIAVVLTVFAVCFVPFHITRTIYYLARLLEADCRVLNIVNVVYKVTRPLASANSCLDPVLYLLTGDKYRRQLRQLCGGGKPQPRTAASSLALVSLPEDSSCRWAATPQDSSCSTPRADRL
T1 sequence (P41231 whole entry): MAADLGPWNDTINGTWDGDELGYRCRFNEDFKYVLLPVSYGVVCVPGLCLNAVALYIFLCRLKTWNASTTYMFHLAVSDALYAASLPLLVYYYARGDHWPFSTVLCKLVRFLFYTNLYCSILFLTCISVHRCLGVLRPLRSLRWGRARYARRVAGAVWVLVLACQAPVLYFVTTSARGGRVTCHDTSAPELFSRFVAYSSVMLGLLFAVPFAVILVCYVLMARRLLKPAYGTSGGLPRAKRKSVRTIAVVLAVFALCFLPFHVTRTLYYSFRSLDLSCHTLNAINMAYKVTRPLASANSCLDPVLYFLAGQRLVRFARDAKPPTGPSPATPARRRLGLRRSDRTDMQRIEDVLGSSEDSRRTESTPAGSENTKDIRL

| Compound | Activity [1] | Emax [2] | Activity [3] | EC50 [4] |
| --- | --- | --- | --- | --- |
| O=c1[nH]c(=O)n([C@@H]2O[C@H](CCP(=O)(O)O)[C@@H](O)[C@H]2O)cc1-c1csc2ccccc12 | inactive | 45% | inactive | > 20 µM |
| O=c1ccn([C@@H]2O[C@H](CCP(=O)(O)O)[C@@H](O)[C@H]2Cl)c(=O)[nH]1 | inactive | 9% | inactive | > 20 µM |
| O=c1ccn([C@@H]2O[C@H](CCP(=O)(O)O)[C@@H](O)[C@H]2O)c(=O)[nH]1 | – | 32% | – | 5.1 µM |
| O=c1[nH]c(=O)n([C@@H]2O[C@H](CCP(=O)(O)O)[C@@H](O)[C@H]2O)cc1/C=C/c1ccccc1 | inactive | 41% | inactive | 3.1 µM |
| O=c1ccn([C@@H]2O[C@H](OCP(=O)(O)O)[C@@H](O)[C@H]2O)c(=O)[nH]1 | inactive | 19% | inactive | > 20 µM |
| O=c1[nH]c(=O)n([C@@H]2O[C@H](CCP(=O)(O)O)[C@@H](O)[C@H]2O)cc1-c1cccs1 | inactive | 35% | inactive | 0.5 µM |
| O=c1ccn([C@H]2[C@H](O)[C@H](O)[C@]3(CCP(=O)(O)O)C[C@H]23)c(=O)[nH]1 | – | – | – | 4 µM |
| O=c1[nH]c(=O)n([C@@H]2O[C@H](CCP(=O)(O)O)[C@@H](O)[C@H]2O)cc1-c1ccccc1 | inactive | 53% | inactive | 1.5 µM |
| O=c1ccn([C@@H]2O[C@H](COP(=O)(O)OP(=O)(O)OP(=O)(O)O)[C@@H](O)[C@H]2O)c(=O)[nH]1 [URIDINE TRIPHOSPHATE] | – | – | – | 0.02 µM |
| Cc1ccc(-c2cn([C@@H]3O[C@H](CCP(=O)(O)O)[C@@H](O)[C@H]3O)c(=O)[nH]c2=O)cc1 | inactive | 41% | inactive | 1 µM |
| N[C@@H]1[C@H](O)[C@@H](CCP(=O)(O)O)O[C@H]1n1ccc(=O)[nH]c1=O | inactive | 9% | inactive | > 20 µM |
| O=c1ccn([C@@H]2O[C@H](COP(=O)(O)OP(=O)(O)O)[C@@H](O)[C@H]2O)c(=O)[nH]1 | inactive | – | – | – |
| O=c1[nH]c(=O)n([C@@H]2O[C@H](CCP(=O)(O)O)[C@@H](O)[C@H]2O)cc1-c1ccc2ccccc2c1 | inactive | 54% | inactive | 2.1 µM |
| O=c1[nH]c(=O)n([C@@H]2O[C@H](CCP(=O)(O)O)[C@@H](O)[C@H]2O)cc1-c1ccco1 | inactive | 45% | inactive | 0.7 µM |
| O=c1[nH]c(=O)n([C@@H]2O[C@H](CCP(=O)(O)O)[C@@H](O)[C@H]2O)cc1-c1ccc(F)cc1 | inactive | 43% | inactive | 0.4 µM |

— ChEMBL document CHEMBL1955746, “Synthesis and P2Y₂ receptor agonist activities of uridine 5'-phosphonate analogues” (Bioorg Med Chem, 2012)
